Assay results from different studies.
Lines come from different studies, so protocols differ.
Target: Muscarinic acetylcholine receptor M2 (CHRM2, Homo sapiens, UniProt P08172)
Sequence (P08172 1-466, as in one of the studies): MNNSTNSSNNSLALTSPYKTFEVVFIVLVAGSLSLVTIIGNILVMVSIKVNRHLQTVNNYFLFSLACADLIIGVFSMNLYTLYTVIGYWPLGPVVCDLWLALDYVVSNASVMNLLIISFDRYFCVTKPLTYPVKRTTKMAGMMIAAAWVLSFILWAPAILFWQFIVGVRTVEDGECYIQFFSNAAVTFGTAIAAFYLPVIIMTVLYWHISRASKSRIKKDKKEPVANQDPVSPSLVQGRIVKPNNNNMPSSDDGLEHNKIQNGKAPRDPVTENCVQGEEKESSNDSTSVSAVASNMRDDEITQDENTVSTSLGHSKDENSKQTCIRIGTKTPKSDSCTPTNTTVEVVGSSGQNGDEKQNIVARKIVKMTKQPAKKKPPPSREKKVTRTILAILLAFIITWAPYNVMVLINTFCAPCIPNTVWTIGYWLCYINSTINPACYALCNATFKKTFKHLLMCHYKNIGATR

observed | mode | technique | measurement | result | Structure (SMILES)
calcium signal | agonist |  | EC50 | > 15.8 µM | CCn1c(-c2nc3cc(C(=O)N4CCC[C@@H](N)C4)cc(OC)c3n2C)cc2cccnc21
ligand displacement |  | radioligand | IC50 | > 30 µM | CCOCc1nc(O)c(-c2nnc(Cc3ccc(Cl)cn3)o2)c(O)c1-c1c(OC)cccc1OC
ligand displacement |  | radioligand | Ki | 7.7 µM | Cc1cc(Oc2nccc3occc23)ccc1-c1c(C)c(=O)[nH]c(=O)n1C1CC1
calcium signal | antagonist | fluorescence | IC50 | > 15.8 µM | CCn1c(-c2nc3ccc(C(=O)N4CCCC(N)C4)cc3n2C)cc2ccccc21 (centres unmarked)
cell-free assay |  | radioligand | Ki | > 10 µM | CCCCN1CCC(COC(=O)c2ccc(N)c(OCF)c2)CC1
calcium signal | agonist |  | EC50 | > 30 µM | CCN(C(=O)C1CCN(S(=O)(=O)c2ccc3[nH]ncc3c2)CC1)[C@H](C)c1ccccc1
calcium signal | agonist |  | EC50 | > 50 µM | CC[C@@H]1SC2(CCN(C)CC2)NC1=O
ligand displacement |  | radioligand | Ki | 6.9 µM | COc1ccnc(Oc2ccc(-c3c(C)c(=O)[nH]c(=O)n3C)c(C)c2)c1C(F)(F)F
